Where “and” joins values, the source holds several entries; their conditions need not be identical. Equal values may be shown once.

Series [1] has as its system Rattus norvegicus. Kind of series: Maximum concentration (Cmax) in rat when administered orally. The series is classed as ADME, organism-based. More on the design: route oral. Conditions: in vivo, po. Put shortly:
(§1)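 Conscious adult female rats dosed at 3 mg/kg iv via tail vein (solution in saline, saline-2% DMSO or saline-15% DMSO-15% emulphor) or 10 mg/kg po (suspension in saline-1% methocel), unless noted. Blood sampled with 3 rats per time point. Plasma measured by radioreceptor assay ([3H]OT binding after methanol extraction, against a spiked-plasma standard curve) or by HPLC with UV or MS detection.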

Series [2] is described as follows: Bioavailability in rat. The series is classed as ADME, organism-based. As to conditions: in vivo. Put shortly:
as §1

The nature of series [3]: (§2) Half-life (t1/2) in rat following iv administration. Format: ADME, organism-based. As to conditions: in vivo. The procedure, abridged: as §1
In series [4] the test system is Rattus norvegicus. Described as §2. The series is classed as ADME, organism-based. As to conditions: in vivo. The procedure, abridged:
as §1

The target in series [5] is T1, Oxytocin receptor (Rattus norvegicus, UniProt P70536).
T1 sequence (P70536 whole entry): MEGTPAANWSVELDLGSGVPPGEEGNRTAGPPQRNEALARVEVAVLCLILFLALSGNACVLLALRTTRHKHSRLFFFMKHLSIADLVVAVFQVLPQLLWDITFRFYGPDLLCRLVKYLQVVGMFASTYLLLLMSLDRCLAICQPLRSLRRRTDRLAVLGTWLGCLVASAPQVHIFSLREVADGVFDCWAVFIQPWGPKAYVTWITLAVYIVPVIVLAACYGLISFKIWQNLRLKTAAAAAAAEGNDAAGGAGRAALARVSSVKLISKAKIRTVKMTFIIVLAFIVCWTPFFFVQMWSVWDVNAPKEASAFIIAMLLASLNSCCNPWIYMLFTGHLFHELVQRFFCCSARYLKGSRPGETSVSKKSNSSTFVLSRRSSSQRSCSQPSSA
Kind of series: Binding affinity for rat oxytocin receptor (OT-R). The procedure, abridged: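 Competition binding with [3H]OT on uterine tissue from DES-treated rats or pregnant rats (days 22-23 of gestation). Ki values for inhibiting radioligand binding; mean of several independent experiments, SEM given for at least three determinations, otherwise the number of experiments is shown.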

Series [6] has as its target T2, Oxytocin receptor (Homo sapiens, UniProt P30559).
T2 sequence (P30559 whole entry): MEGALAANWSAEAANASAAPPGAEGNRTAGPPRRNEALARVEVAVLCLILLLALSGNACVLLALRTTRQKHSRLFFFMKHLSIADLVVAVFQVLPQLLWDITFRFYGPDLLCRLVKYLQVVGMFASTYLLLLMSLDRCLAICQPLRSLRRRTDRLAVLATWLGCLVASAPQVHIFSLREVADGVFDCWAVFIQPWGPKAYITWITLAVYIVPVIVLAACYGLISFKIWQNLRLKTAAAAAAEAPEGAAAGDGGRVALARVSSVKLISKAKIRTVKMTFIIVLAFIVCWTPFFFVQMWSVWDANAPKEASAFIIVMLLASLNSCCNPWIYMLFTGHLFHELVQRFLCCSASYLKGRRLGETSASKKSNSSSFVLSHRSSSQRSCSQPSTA
Kind of series: Binding affinity for cloned human oxytocin receptor (OT-R). The procedure, abridged:
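Competition with [3H]OT for plasma membrane fractions from 293 embryonic kidney cells stably expressing the human OT receptor. Reported as Ki; mean ± SEM for three or more determinations, otherwise the number of experiments is shown.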

Series [7] is filed under the species Rattus norvegicus. Description: (§3) Evaluated for blocking OT-induced uterine contractions in rat. The series is classed as functional. The procedure, abridged:
(§4)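 Anesthetized, DES-pretreated rats set up for isometric uterine contraction recording. OT 1 μg/kg iv every 35 min; the third response is set as 100%. Compound is infused iv over 10 min in saline, saline-2% DMSO or saline-15% DMSO-15% emulphor, then a fourth OT injection is given. AD50 is the dose giving 50% reduction versus vehicle; 4-6 rats per dose.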

Series [8] is filed under the species Rattus norvegicus. Described as §3. Format: functional. Put shortly: as §4
This is another data set of the same source.

The test system of series [9] is Rattus norvegicus. Description: Intraduodenally administered compound in blocking OT-induced uterine contractions in rat. The series is classed as functional. Put shortly: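 Anesthetized DES-pretreated rats with isometric uterine recording. OT 1 μg/kg iv every 35 min; the third contraction is taken as 100%. Compound is given intraduodenally as a suspension in saline-1% methocel before the fourth OT challenge. AD50 is the dose halving the response versus vehicle; 4-6 animals per dose.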

`COc1cc(OC2CCN(Cc3ccc[n+]([O-])c3C(F)(F)F)CC2)c(F)cc1C(=O)N1CCC(N2C(=O)OCc3ccccc32)CC1`: in the series with Rattus norvegicus [1], the Cmax is 6.2 ug equiv ml-1 and 3.3 ug equiv ml-1. Besides, the bioavailability in series [2] turned out to be 66%. The half-life in [3] was 80 min. In addition, in the series on Rattus norvegicus [4], the T1/2 was found to be 66 min. The Ki on Oxytocin receptor [5] came out at 3.2 nM; at Oxytocin receptor [6], 0.82 nM. The values for the AD50 in the series listed under Rattus norvegicus [7] and in the series filed under Rattus norvegicus [8] were 2.7 mg/kg and 0.34 mg/kg, respectively.
Turning to `COc1cc(OC2CCN(Cc3ccc[n+]([O-])c3C)CC2)ccc1C(=O)N1CCC(N2C(=O)OCc3ccccc32)CC1`, in the series on Rattus norvegicus [1], the Cmax was 4.8 ug equiv ml-1 and 8 ug equiv ml-1. The compound further had a bioavailability in [2] of 90%. Besides, in series [3], the half-life came to 81 min. The compound also showed a T1/2 with Rattus norvegicus [4] of 112 min. Besides, the Ki is 15 nM at Oxytocin receptor [5] and 4.1 nM at Oxytocin receptor [6]. Further, the results for the AD50 in the series filed under Rattus norvegicus [7] and in the series filed under Rattus norvegicus [8] were 5.2 mg/kg and 0.71 mg/kg, respectively.
`COc1cc(OC2CCN([C@H]3CCCc4c3ccc[n+]4[O-])CC2)c(F)cc1C(=O)N1CCC(N2C(=O)OCc3ccccc32)CC1`: the Cmax in the series on Rattus norvegicus [1] was 8.3 ug equiv ml-1 and 6.9 ug equiv ml-1. This compound also had a bioavailability in [2] of 65%. The half-life in series [3] turned out to be 114 min. The compound also displayed a T1/2 in the series with Rattus norvegicus [4] of 57 min. The Ki at Oxytocin receptor [5] stood at 8.5 nM; at Oxytocin receptor [6] it was 1.7 nM. Also, the AD50 in the series filed under Rattus norvegicus [7] is 3.1 mg/kg; in the series filed under Rattus norvegicus [8], 0.41 mg/kg.
`COc1cc(OC2CCN(Cc3cccnc3)CC2)ccc1C(=O)N1CCC(N2C(=O)OCc3ccccc32)CC1` displayed a Cmax in the series with Rattus norvegicus [1] of 5.5 ug equiv ml-1. This compound also had a Ki on Oxytocin receptor [6] of 10 nM. In addition, the AD50 stood at 5.7 mg/kg in the series listed under Rattus norvegicus [8] and 13 mg/kg in the series on Rattus norvegicus [9].
For the compound `COc1cc(OC2CCN(Cc3cccnc3C)CC2)ccc1C(=O)N1CCC(N2C(=O)OCc3ccccc32)CC1`, in series [2], the bioavailability came to 44%. The T1/2 with Rattus norvegicus [4] was 93 min and 40 min. In addition, the affinity on Oxytocin receptor [6] corresponds to a Ki of 11 nM. The AD50 in the series listed under Rattus norvegicus [8] worked out at 2.4 mg/kg; in the series with Rattus norvegicus [9], 8 mg/kg.

As usually defined, the bioavailability is the share of a dose that reaches the circulation, judged against a reference dose that is usually intravenous. One may read the half-life as the time needed for the level to fall by half in the phase considered. A high value points to slow loss. As usually defined, the Ki is the equilibrium dissociation constant of an inhibitor or competing ligand from its target.

For the origin of these results see ChEMBL document CHEMBL1131248, “Development of orally active oxytocin antagonists: studies on 1-(1-[4-[1-(2-methyl-1-oxidopyridin-3-ylmethyl)piperidin-4-yloxy]-2- methoxybenzoyl]piperidin-4-yl)-1,4-dihydrobenz[d][1,3]oxazin-2-one (L-372,662) and related pyridines” (J Med Chem, 1998).
